# Compounds with a hit are over-represented: about 1.7% of the library has one in this group of screens.
# TPT1 inh: Candida albicans TPT1 enzyme inhibitors, primary screen, biochemical, fluorescence polarization; recombinant caTPT1, FP RNA substrate dephosphorylation; 0.81% of 300,000 active; tRNA 2'-phosphotransferase TPT1 (Candida albicans SC5314); inhibition, % at 5 µM; AID 1962, 2009;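 active = inhibition above the mean of all tested compounds plus 3 SD, set per screening campaign, cut at about 24% in these data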
# IDE inh: human IDE inhibitors in live cells, primary screen, fluorescence polarization, HEK cells, FAbetaB substrate. Insulin-degrading enzyme (Homo sapiens), P14735. FAbetaB cleavage. inhibition, % at 5.59 µM. 0.41% of 320,000 active;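 active = percent inhibition above the average of all tested compounds plus 3 SD, set per screening campaign, cut at about 16% in these data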;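 note: IDE supplied by intact live HEK cells; FP after avidin binding of uncleaved biotin substrate so inhibition keeps polarization high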
# Target sequence (P14735 whole entry, looked up): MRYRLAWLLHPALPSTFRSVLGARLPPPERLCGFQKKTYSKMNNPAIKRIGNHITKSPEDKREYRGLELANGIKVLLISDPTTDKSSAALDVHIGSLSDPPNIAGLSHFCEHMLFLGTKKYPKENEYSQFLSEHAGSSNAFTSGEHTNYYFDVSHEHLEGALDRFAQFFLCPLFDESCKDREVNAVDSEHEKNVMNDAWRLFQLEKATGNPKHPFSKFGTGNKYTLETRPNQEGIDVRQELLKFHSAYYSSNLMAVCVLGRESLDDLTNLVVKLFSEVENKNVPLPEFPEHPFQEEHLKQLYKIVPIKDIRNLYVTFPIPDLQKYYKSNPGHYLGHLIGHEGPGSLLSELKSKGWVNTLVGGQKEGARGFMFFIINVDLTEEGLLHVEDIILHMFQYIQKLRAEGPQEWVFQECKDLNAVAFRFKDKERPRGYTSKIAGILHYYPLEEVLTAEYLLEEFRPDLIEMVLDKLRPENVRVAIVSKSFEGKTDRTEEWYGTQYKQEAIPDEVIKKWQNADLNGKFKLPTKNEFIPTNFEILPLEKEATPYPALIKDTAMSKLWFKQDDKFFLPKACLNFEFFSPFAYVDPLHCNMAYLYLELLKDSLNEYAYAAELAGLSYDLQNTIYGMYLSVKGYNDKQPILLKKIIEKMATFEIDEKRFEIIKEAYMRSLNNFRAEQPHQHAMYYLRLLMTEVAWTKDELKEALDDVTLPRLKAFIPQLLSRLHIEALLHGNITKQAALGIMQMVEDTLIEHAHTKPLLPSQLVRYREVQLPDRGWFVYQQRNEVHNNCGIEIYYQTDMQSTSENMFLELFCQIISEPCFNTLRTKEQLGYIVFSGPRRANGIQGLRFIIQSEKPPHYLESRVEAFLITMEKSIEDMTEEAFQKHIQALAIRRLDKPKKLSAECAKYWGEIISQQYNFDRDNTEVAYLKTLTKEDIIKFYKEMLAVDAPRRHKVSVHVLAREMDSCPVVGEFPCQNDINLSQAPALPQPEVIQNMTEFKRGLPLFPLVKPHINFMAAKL
# CSN deneddyl inh: inhibitors of CSN-mediated cullin deneddylation, primary screen, biochemical, fluorescence polarization, uHTS | Purified CSN, SCF-Nedd8-OG deneddylation | 0.38% of 360,000 active | inhibition, % at 12.5 µM | COP9 signalosome complex subunit 5 (Homo sapiens), Q92905 | AID 651999, 2013;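 active = pattern-corrected inhibition above about 35%, with an unprinted fluorescence ratio check between 0.5 and 1.5, limit read from the data, passing the limit was not always enough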
#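 Detection – fluorescence polarization · System – HEK293T-derived human Csn5 enzyme · Controls – substrate-only high control, full reaction low control · Timing – 90 min, room temperature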
# HNF4A DNA FP: change in binding of human HNF4A to DNA, primary screen, biochemical, fluorescence polarization, FITC-DNA; Hepatocyte nuclear factor 4-alpha (Homo sapiens), P41235; 1 h; activity change, % at 10 µM; 0.3% of 360,000 active; AID 1224865, 2016; in the data active = activity change above about 30%, passing the limit was not always enough
# Rpn11 inh: Rpn11 (PSMD14) deubiquitinase inhibitors, primary screen, biochemical, fluorescence polarization, uHTS. AID 588493, 2011. human 26S proteasome, Ub4-pepOG fluorescence polarization; 20S core pre-blocked with epoxomicin. 26S proteasome non-ATPase regulatory subunit 14 (Homo sapiens), O00487. 0.59% of 360,000 active. inhibition, % at 20 µM;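 active = inhibition at 20 µM, scaled to each plate's controls, above about 33%, limit read from the data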
# IDE cell activ: human IDE activators in live cells, primary screen, fluorescence polarization, HEK cells, FAbeta-B substrate; Insulin-degrading enzyme (Homo sapiens), P14735; FAbeta-B cleavage; 0% vehicle, 100% cell-free pure enzyme wells; activation, % at 5.96 µM; 0.073% of 340,000 active;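 active = activation above the mean of all tested compounds plus 3 SD, set per screening campaign, cut at about 17% in these data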
# Numbers stand for hits; - = inactive; . = not tested or not shown; + = active, no number; ! = a repeat was not active.
SMILES,TPT1 inh,IDE inh,CSN deneddyl inh,HNF4A DNA FP,Rpn11 inh,IDE cell activ
Cc1ccc(S(=O)(=O)N2C[C@H]3C(=O)C[C@@H]4C(=O)N(c5ccccc5)C(=O)[C@@H]4[C@@H]3C[C@H]2c2cccc(Cl)c2)cc1,.,.,-,-,-,.
CCN(C(=S)Nc1ccc(C(C)=O)cc1)C1CCCCC1,-,-,48.2,-,-,-
COc1ccccc1Nc1nn2c(=O)c3ccc(C(=O)NCc4cccnc4)cc3nc2s1,-,-,84,90,-,-
Cc1ccc2nnc(Cl)n2n1,-,-,-,-,-,-
O=C(O)c1ccccc1-c1ccc(/C=C2\SC(=O)N(c3ccccc3)C2=O)o1,-,-,-,-,-,-
O=C(c1ccccc1)N1CCN(c2ccc([N+](=O)[O-])c(NCc3cccnc3)c2)CC1,-,-,-,-,-,20
C#CCN1C(=O)S/C(=C\c2cc3c(cc2OC)OCO3)C1=O,-,-,50,-,.,-
CC(C)n1c(O)c(N=Nc2ccc(Cl)nn2)c2ccccc21,-,-,44,-,.,-
COC(=O)c1cc(O)cc(OC)c1Oc1cc(C)cc(O)c1C(=O)O,-,-,41,-,.,-
COc1c2c(c(OC)c3c1c(=O)c1ccccc1n3C)OCO2,.,.,-,-,-,-
C#CCOCCOCCOCCNc1nc(N2CCN(C(=O)CCCCCCCCCCNC(=O)Cn3cc(CCCCCN)nn3)CC2)nc(N2CCN(C(=O)CCCCCCCCCCNC(=O)[C@H]([C@@H](C)CC)n3cc(CCCCN=C(N)N)nn3)CC2)n1,-,-,100,-,41,42
Cc1cccc(NC(=O)CN2C(=O)S/C(=C\c3ccc(-c4cccc(C(=O)O)c4C)o3)C2=O)c1,-,-,.,.,.,.
C[C@@H]1CN([C@H](C)CO)C(=O)CCCn2nncc2CO[C@@H]1CN(C)S(=O)(=O)c1ccc(C#N)cc1,.,.,-,-,-,.
O=C1CC(N2C(=O)/C(=C/C=C/c3ccccc3)SC2=S)C(=O)N1c1ccccc1 (stereo not given),78,-,-,-,.,-
O=C(N/N=C/c1ccc(O)cc1O)c1ccncc1,-,-,-,-,-,-
COc1cc(OC)cc(C(=O)c2c(C)c(C#N)c3ccccn23)c1,.,.,-,-,-,-
O=C(N/N=C/c1ccco1)c1cc([N+](=O)[O-])cc([N+](=O)[O-])c1,-,-,-,-,-,-
Cc1ccccc1Cn1c(=N)n(CC(=O)c2ccc([N+](=O)[O-])cc2)c2ccccc21,-,-,-,43,.,-
C=CCSC1=N/C(=C\c2sccc2C)C(=O)S1,-,-,-,-,-,-
CCCC(NC(=O)Cc1c(C)c2cc3c(C)c(C)oc3c(C)c2oc1=O)C(=O)N[C@@H](Cc1ccccc1)C(=O)O (stereo not given in full),-,-,-,-,75.7,-
C#CCOCCOCCOCCNc1nc(N2CCN(C(=O)CCCCCCCCCCNC(=O)Cn3cc(CCCCCN)nn3)CC2)nc(N2CCN(C(=O)CCCCCCCCCCNC(=O)Cn3cc(CCCCCN)nn3)CC2)n1,-,-,60,38,-,-
Cc1ccccc1NC(=O)CSc1ccsc1[N+](=O)[O-],-,-,35,-,-,-
CCOc1ccc(NC(=O)c2ccc(NC(=O)c3ccc(NC(N)=O)cc3)cc2)cc1,.,-,-,-,106,.
C#CCOCCOCCOCCNc1nc(N2CCN(C(=O)[C@H](CCCCN)n3cc([C@@H](N)C(C)CC)nn3)CC2)nc(N2CCN(C(=O)[C@H](Cc3cc4ccccc4[nH]3)n3cc([C@@H](N)CC(C)C)nn3)CC2)n1 (stereo not given in full),-,-,45,49,-,-
O=C(OCCNc1ccc(C(F)(F)F)cc1[N+](=O)[O-])c1cc2ccccc2oc1=O,-,-,95,-,.,-
SMILES,TPT1 inh,IDE inh,CSN deneddyl inh,HNF4A DNA FP,Rpn11 inh,IDE cell activ
CCn1c(=S)[nH]c2cc(C(=O)O)ccc21,-,-,.,.,.,.
CCC(C)NC(=O)C1c2cc(OC)c(OC)cc2C(=O)N(C)C1c1ccc(OC)cc1 (stereo not given),-,-,-,-,-,-
CCOC(=O)c1c(NC(=O)COC(=O)CCOc2ccc(OCC)cc2)sc(C(=O)N(C)C)c1C,-,-,121,-,-,-
O=C(CN1C(=O)/C(=C\c2ccco2)SC1=S)Nc1ccc(O)cc1C(=O)O,-,-,70,-,.,-
COC(=O)C1=C(C)N(Cc2ccccc2)C(=NCc2cccc(Cl)c2)N[C@H]1c1cccc(F)c1,.,-,-,-,-,17.8
O=[N+]([O-])c1cc(C(F)(F)F)cc([N+](=O)[O-])c1NCCCN1CCOCC1,-,-,-,62.3,-,-
COc1cc(C(O)c2nc(-c3ccccc3OC)cs2)ccc1F (stereo not given),.,.,-,-,-,.
O=C(c1[nH]c(C(F)(F)F)nc1-c1ccccc1)N1CCCN(Cc2ccc(F)cc2)CC1,.,.,76,-,-,.
CCn1c(/C=C/Nc2ccccc2)[n+](CC)c2ccc(Cl)cc21,-,-,-,-,-,-
CCc1ccccc1NC(=O)CN1CCN(C(=O)CNC(=O)Cc2cccc3ccccc23)CC1,.,-,-,34,-,-
O=C(O)/C=C/c1cn(-c2ccccc2)nc1-c1cccc([N+](=O)[O-])c1,-,-,-,-,-,-
O=C(Nc1cccnc1)c1cc2c(ccc3ccccc32)o1,-,-,-,-,62,-
C[C@@H]1COc2cc(N3CCC[C@@H]3CO)ccc2S(=O)(=O)N1,.,.,-,-,.,.
Cc1ccc(S(=O)(=O)CC(=O)Nc2ccc(Cl)cn2)cc1,-,-,-,34,-,-
Cc1ccc(-c2nn(-c3ccccc3)cc2/C=C2\SC(=S)N(CC(=O)O)C2=O)cc1,-,-,-,-,-,-
C#CCOCCOCCOCCNc1nc(N2CCN(C(=O)[C@H](CCCCN)n3cc([C@@H](N)C(C)CC)nn3)CC2)nc(N2CCN(C(=O)[C@H](CCCCN)n3cc([C@@H](N)CO)nn3)CC2)n1 (stereo not given in full),-,-,.,.,.,.
CC1(C(=O)NS(=O)(=O)Cc2cccc(Cl)c2)CCN1C(=O)Cc1cccs1 (stereo not given),.,.,71,-,-,.
N#CC1=C(c2ccc(-c3ccccc3)cc2)COC1=O,-,-,-,-,40,-
Cc1cc(-c2n[nH]c(=S)n2/N=C/c2ccc(Br)s2)n[nH]1,-,-,-,-,-,-
COc1ccccc1-c1cccc([C@@H]2C[C@H]3[C@H](CON3C)CN2S(=O)(=O)c2ccccc2C)c1,.,.,-,-,-,-
CCOc1ccc(-c2c(C#N)c(N)nc3sc(C(=O)c4ccccc4)c(N)c23)cc1,-,-,-,40,-,-
O=C1C=CC(O)C2(CO)OC12 (stereo not given),.,.,-,-,-,.

# Screening data: PubChem, several laboratories
